Source: ChEMBL document CHEMBL1133553, “Synthesis and transporter binding properties of bridged piperazine analogues of 1-[2-[bis(4-fluorophenyl)methoxy]ethyl]-4-(3-phenylpropyl)piperazine (GBR 12909)” (J Med Chem, 2000)

Experiments:
[1] = target: T1, Sodium-dependent dopamine transporter (Rattus norvegicus, UniProt P23977); assay: Binding affinity for rat Dopamine transporter.
In short: (§1)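 Drugs and blockers prepared in 55.2 mM sodium phosphate buffer, pH 7.4, with 1 mg/mL BSA. Radioligand prepared in the same buffer with chymostatin, leupeptin, EDTA and EGTA. Triplicate incubations ran 18-24 h at 4 °C (equilibrium) in 1 mL, then were filtered over GF/B filters presoaked in 2% polyethylenimine.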

[2] = target: T2, Sodium-dependent serotonin transporter (Rattus norvegicus, UniProt P31652); assay: Inhibition of [3H]5-HT reuptake in whole rat brain (minus cerebellum) homogenate.; assay type: functional, tissue-based
T2 sequence (P31652 whole entry): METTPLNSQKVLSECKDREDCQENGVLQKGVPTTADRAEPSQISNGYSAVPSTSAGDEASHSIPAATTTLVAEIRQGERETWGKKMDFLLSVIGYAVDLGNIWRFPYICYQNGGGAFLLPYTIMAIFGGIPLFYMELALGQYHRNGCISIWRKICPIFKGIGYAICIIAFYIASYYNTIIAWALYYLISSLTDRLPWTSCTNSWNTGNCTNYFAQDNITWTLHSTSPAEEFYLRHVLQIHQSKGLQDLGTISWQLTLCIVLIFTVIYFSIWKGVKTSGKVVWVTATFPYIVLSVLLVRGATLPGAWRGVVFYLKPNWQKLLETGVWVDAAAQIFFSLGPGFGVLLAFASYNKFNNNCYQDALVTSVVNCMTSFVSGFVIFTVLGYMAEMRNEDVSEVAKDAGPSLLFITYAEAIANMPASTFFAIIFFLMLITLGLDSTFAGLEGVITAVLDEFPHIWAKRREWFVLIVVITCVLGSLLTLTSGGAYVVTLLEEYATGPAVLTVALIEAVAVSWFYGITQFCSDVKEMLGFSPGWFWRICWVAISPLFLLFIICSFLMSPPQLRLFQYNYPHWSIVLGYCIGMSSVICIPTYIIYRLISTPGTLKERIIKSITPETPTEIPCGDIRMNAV

[3] = target: T3, Monoamine transporters; serotonin & dopamine (Rattus norvegicus) (UniProt P31652+P23977); assay: Ratio of reuptake of 5-HT to that of DA; assay type: functional
T3 sequence (P23977 whole entry, looked up): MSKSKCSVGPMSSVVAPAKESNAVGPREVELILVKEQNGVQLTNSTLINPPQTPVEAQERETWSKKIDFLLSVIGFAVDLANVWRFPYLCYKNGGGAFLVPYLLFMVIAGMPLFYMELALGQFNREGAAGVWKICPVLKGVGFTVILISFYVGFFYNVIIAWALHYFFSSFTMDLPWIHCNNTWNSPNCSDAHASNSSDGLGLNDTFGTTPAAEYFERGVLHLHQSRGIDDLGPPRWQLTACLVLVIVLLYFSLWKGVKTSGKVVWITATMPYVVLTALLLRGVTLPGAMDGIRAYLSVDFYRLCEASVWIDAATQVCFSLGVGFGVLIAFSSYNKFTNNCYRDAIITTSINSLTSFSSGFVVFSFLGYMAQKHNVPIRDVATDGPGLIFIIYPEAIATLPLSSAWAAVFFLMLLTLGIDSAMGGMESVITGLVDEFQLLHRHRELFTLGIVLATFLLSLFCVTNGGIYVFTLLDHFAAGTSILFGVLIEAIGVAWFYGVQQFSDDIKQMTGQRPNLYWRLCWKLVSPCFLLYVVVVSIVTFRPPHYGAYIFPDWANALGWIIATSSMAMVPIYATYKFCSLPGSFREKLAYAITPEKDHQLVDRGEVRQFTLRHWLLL
T3 sequence (P31652 whole entry, looked up): as the sequence (P31652 whole entry) above

[4] = target: T2, Sodium-dependent serotonin transporter; assay: Binding affinity for rat 5-hydroxytryptamine transporter.; in short: as §1
[5] = target: T3, Monoamine transporters; serotonin & dopamine (Rattus norvegicus); assay: Ratio of binding affinity of 5-HT to that of DA; assay type: protein assay
[6] = target: T1, Sodium-dependent dopamine transporter; assay: Inhibition of [3H]DA reuptake in rat caudate homogenate.; assay type: functional, tissue-based

T1 sequence (P23977 whole entry): as the sequence (P23977 whole entry, looked up) above

SMILES	IC50 [1]	IC50 [2]	Ratio [3]	IC50 [4]	Ratio [5]	IC50 [6]
CN1C2CCC1CN(CCOC(c1ccc(F)cc1)c1ccc(F)cc1)C2	0.008 µM	0.898 µM	93	0.705 µM	88	0.0096 µM
Fc1ccc(C(OCCN2CC3CCC(C2)N3C/C=C/c2ccco2)c2ccc(F)cc2)cc1	0.0055 µM	0.299 µM	13	0.146 µM	27	0.024 µM
Fc1ccc(C(OCCN2CC3CCC(C2)N3Cc2cc3ccccc3[nH]2)c2ccc(F)cc2)cc1	0.0014 µM	0.645 µM	16	0.104 µM	74	0.04 µM
CN1C2CCC1CN(CCOC(c1ccc(F)cc1)c1ccc(F)cc1)CC2 (stereo not given)	0.089 µM	1.67 µM	47	1.9 µM	21	0.036 µM
CN1C2CCC1CN(CCOC(c1ccccc1)c1ccccc1)CC2 (stereo not given)	0.307 µM	6.15 µM	6.6	17 µM	56	0.928 µM
c1ccc(CCCN2C3CCC2CN(CCOC(c2ccccc2)c2ccccc2)C3)cc1	0.018 µM	1.39 µM	58	0.74 µM	42	0.024 µM
Fc1ccc(C(OCCN2CC3CCC(C2)N3CCCc2ccccc2)c2ccc(F)cc2)cc1	0.0082 µM	0.506 µM		0.077 µM		0.219 µM
Fc1ccc(C(OCCN2CC3CCC(C2)N3C/C=C/c2cccs2)c2ccc(F)cc2)cc1	0.004 µM	0.268 µM	10	0.046 µM	12	0.028 µM
CN1CC2CC1CN2CCOC(c1ccccc1)c1ccccc1 (stereo not given)	1.17 µM	28 µM	33	33 µM	29	0.83 µM
c1ccc(C(OCCN2CCC3CCC(C2)N3)c2ccccc2)cc1 (stereo not given)	0.431 µM	3.96 µM	15	6.06 µM	14	0.26 µM
c1ccc(CCCN2CC3CC2CN3CCOC(c2ccccc2)c2ccccc2)cc1 (stereo not given)	0.223 µM	0.912 µM	5	0.72 µM	3	0.198 µM
Fc1ccc(C(OCCN2CC3CCC(C2)N3C/C=C/c2cccnc2)c2ccc(F)cc2)cc1	0.012 µM	0.968 µM	40	0.395 µM	33	0.024 µM
CN1CC2CC1CN2CCOC(c1ccc(F)cc1)c1ccc(F)cc1 (stereo not given)	0.121 µM	2.15 µM	17	1.7 µM	14	0.125 µM
Fc1ccc(C(OCCN2CC3CC2CN3CCCc2ccccc2)c2ccc(F)cc2)cc1 (stereo not given)	0.127 µM	0.173 µM	1.5	0.203 µM	1.6	0.113 µM
c1ccc(CCCN2C3CCC2CN(CCOC(c2ccccc2)c2ccccc2)CC3)cc1 (stereo not given)	0.032 µM	2.3 µM	26	1.32 µM	41	0.087 µM
Fc1ccc(C(OCCN2CCC3CCC(C2)N3CCCc2ccccc2)c2ccc(F)cc2)cc1 (stereo not given)	0.13 µM	2.08 µM	44	0.843 µM	6.5	0.047 µM
CN1C2CCC1CN(CCOC(c1ccccc1)c1ccccc1)C2	0.111 µM	13.7 µM	12	6.4 µM	58	1.14 µM
